# Hck Nef HTS: inhibitors of Nef-activated human Hck kinase, primary screen, biochemical, Z-Lyte FRET, 384-well, Hck-YEEI; Tyrosine-protein kinase HCK (Homo sapiens), P08631; Recombinant Hck-YEEI plus Nef, Z-Lyte FRET kinase assay; inhibition, % at 20 µM; 220,000 compounds, 0.68% hits; AID 463187, 2010;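 active means Hck-Nef kinase inhibition above about 50%, limit read from the data; inactive means inhibition below that limit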;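 further: 0% = DMSO with Hck plus Nef and 100% = Hck alone without Nef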
# Target sequence (P08631 whole entry, looked up): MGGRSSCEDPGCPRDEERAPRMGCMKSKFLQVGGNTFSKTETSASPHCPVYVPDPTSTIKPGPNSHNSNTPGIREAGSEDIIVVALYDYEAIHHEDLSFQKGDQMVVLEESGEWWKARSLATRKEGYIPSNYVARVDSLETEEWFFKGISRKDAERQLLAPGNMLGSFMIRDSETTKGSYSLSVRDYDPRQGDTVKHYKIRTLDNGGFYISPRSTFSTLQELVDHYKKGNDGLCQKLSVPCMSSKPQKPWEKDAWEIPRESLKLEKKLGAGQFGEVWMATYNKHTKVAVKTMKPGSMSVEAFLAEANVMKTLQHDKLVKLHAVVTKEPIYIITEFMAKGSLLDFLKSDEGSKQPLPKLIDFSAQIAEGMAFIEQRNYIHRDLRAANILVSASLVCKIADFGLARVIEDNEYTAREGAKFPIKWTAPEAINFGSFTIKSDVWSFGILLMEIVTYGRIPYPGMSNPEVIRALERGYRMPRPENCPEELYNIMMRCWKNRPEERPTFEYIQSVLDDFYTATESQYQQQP
# RAM inhibit: inhibitors of the yeast RAM network, primary screen, dse1pr::URA3 reporter, 5-FOA selection; S. cerevisiae dse1pr::URA3 reporter, 5-FOA growth OD615, 2 d; analog-sensitive cbk1-as2 kinase mutant strain; inhibition, % at 50 µM; 190,000 compounds, 1.8% hits; AID 868, 2007;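 active means inhibition above a set limit, 3 SD over mean compound inhibition, cut at about 8.4% in these data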;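 further: 0% = DMSO-only wells with no growth and 100% = 10 µM 1-NA-PP1 full growth; inhibition rescues growth on 5-FOA so higher OD means more RAM inhibition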
# Arbovirus anti: antivirals against arbovirus infection, primary screen, cell-based, full library, 10K replicate subset; inhibition, % at 10 µM; 200,000 compounds, 0.37% hits; AID 1251, 2008; arbovirus infection cell-based antiviral screen; in the data active means inhibition above about 30%
# NCF1 inh: p47phox/p22phox peptide binding inhibitors, primary screen, biochemical, uHTS, NADPH oxidase regulatory subunit | fluorescence polarization, 2 h | inhibition, % at 24.7 µM | 220,000 compounds, 0.53% hits | Neutrophil cytosol factor 1 (Homo sapiens), P14598;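 active means inhibition above about 30%, limit read from the data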;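 further: 0% = p47phox with labelled peptide and 100% = labelled peptide alone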
# Biofilm kill mix: clotrimazole potentiators killing C. albicans biofilm, primary screen, 4-compound mixtures; C. albicans biofilm persisters + clotrimazole, fluorescence viability; primary screen in compound mixtures of four per well; inhibition, % at 7.6 µM; 120,000 compounds, 0.02% hits; AID 1242, 2008;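 active means inhibition above 30.3% in the primary screen of four-compound pools, then above 30% when the compound was retested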;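 further: compounds exposed to preformed 24 h biofilms for 48 h; 0% = untreated biofilm control and 100% = clotrimazole plus chlorhexidine kill blank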
#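 Incubation: 24 h biofilm formation, then 48 h compound exposure, 37 °C | Material: C. albicans biofilms | Buffer or medium: RPMI/MOPS medium, pH 7.0 | Measured by: 2-h Alamar Blue fluorescence, 535/590 nm excitation/emission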
# WT yeast gro inh: growth inhibition of WT strain, primary screen, mitochondrial fusion inhibitor project, WT and mutant strains, chemical genetic. mitochondrial fusion phenotypic screen. inhibition, % at 10 µM. 190,000 compounds, 2.1% hits. AID 1362, 2008; in the data active means inhibition above about 58%; tested in S. cerevisiae
# RAM efflux-def: 5-FOA growth of efflux-deficient control yeast, dose response, counter-screen for RAM network inhibitor project, S. cerevisiae, OD615. AID 1305, 2008. max inhibition, %. S. cerevisiae efflux-deficient reporter strain, 5-FOA growth OD615, 2 days. 1,200 tested, under 10 active. shares compounds with RAM inhibit; call rule not given here;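 further: plate controls were vehicle for no effect and reference inhibitor for full effect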
# The depositor's hits bear a star; x = no result shown. A selection: hits, their analogues and other compounds. The true share with any hit is near 4.6%.
SMILES,Hck Nef HTS,RAM inhibit,Arbovirus anti,NCF1 inh,Biofilm kill mix,WT yeast gro inh,RAM efflux-def
Clc1ccc(-c2nnc3sc(-c4ccc(Br)o4)nn23)cc1,4,3,-6,-25,x,0,x
CCOc1ccc(C(=O)NCCC2=CCCCC2)cc1OCC,-1,3,-1,-2,21,6,x
Cc1ccc(NC(=O)CN(C)C(=O)CSc2nnc(C(F)(F)F)n2C)cc1,6,3,5,x,8,-3,x
Cc1ccccc1Oc1ccc(-c2nc(N)nc(N)n2)cc1,4,12*,-15,-9,x,-12,2
N#Cc1c(SC(C(=O)O)c2ccccc2)nc2c(c1-c1cccs1)CCCC2 (centres undefined),38,x,x,-13,27,x,x
Cc1cc([N+](=O)[O-])nn1CCCC(=O)Nc1ccc(Cl)cc1Cl,16,3,-4,-1,11,-17,x
C/C(=N\Nc1cc(C)nc(-c2ccccc2O)n1)c1ccccc1,19,1,1,-3,7,47,x
C=CCC1(N(C(C)=O)c2ccccc2C)CCCCC1,21,-2,-12,-1,1,54,x
Cc1ccc(-c2csc3ncnc(NCCN4CCOCC4)c23)cc1,0,0,6,-15,x,23,x
O=C(NCc1ccccc1)c1cccc(Br)n1,0,-1,1,-5,5,-13,x
CCn1c(CCNC(=O)c2ccc(Cl)c(Cl)c2)nnc1SCCOc1ccc(OC)cc1,1,16*,-12,-14,x,1,1
Cc1cc(Oc2ccc(Cl)cc2)nc(-c2ccccc2O)n1,6,14*,4,-4,x,16,2
Cc1cccc(OCC(=O)Nc2ccccc2N2CCCCC2)c1,5,4,-25,-11,x,29,x
COc1ccc(/C=C(\C#N)C(=O)NCCc2ccccc2)cc1OCc1ccccc1,1,18*,-8,2,8,35,2
CCOc1ccc(N(C)S(=O)(=O)c2ccc3[nH]cc(C(=O)NCCOC)c(=O)c3c2)cc1,2,14*,-3,3,17,6,11
CCn1c2ccccc2c2cc(NC(=O)COc3ccc(OC)cc3)ccc21,-2,5,1,-37,x,34,x
Cc1ccccc1CN1CCN(Cc2ccccc2C(F)(F)F)CC1,1,-1,-8,-27,x,-25,x
Cc1csc(NC(=O)C2=NN(c3ccccc3)C(=O)CC2)n1,-1,2,-3,3,-9,7,x
Cn1c(=O)c2c(ncn2CC(=O)OCC(=O)NC(c2ccccc2)c2ccccc2)n(C)c1=O,1,14*,-11,-5,21,17,1
COC(=O)c1c(NC(=O)c2ccc(C)cc2)sc(Cc2ccccc2)c1C,2,14*,2,-10,x,0,4
Cc1csc(NC(=O)CSc2nnc(NC(=O)COc3ccccc3)s2)n1,2,3,3,-12,10,0,x
COc1ccc(/C=C/C(=O)OCc2csc(-c3ccccc3)n2)cc1OC,4,16*,-1,-25,20,26,2
Cc1sc(NC(=O)CSc2nc(O)cc(=O)[nH]2)nc1-c1ccccc1,14,3,2,-28,6,14,x
Cc1ccc(NC(=O)COC(=O)CCC(=O)c2ccc(C(C)(C)C)cc2)c([N+](=O)[O-])c1,5,14*,4,-17,17,-7,4
CCCCC(=O)Nc1cccc(NC(=S)NC(=O)COc2ccccc2Cl)c1,3,12*,4,-4,4,-4,2
Cc1cccc(Oc2cc(NC(=O)c3ccccc3)cc([N+](=O)[O-])c2)c1,-1,13*,-9,-4,x,26,2
COc1ccccc1N(C)S(=O)(=O)c1ccc(C(=O)OCC(=O)NCCC2=CCCCC2)cc1,-4,15*,-2,-20,14,8,2
Cc1ccc(N2CCN(C(=O)c3cc(C(=O)c4ccccc4C)c[nH]3)CC2)c(C)c1,-3,24*,-19,5,16,58,2
